Data on 4 compounds can be found in ChEMBL document CHEMBL1130202, “Biologically active heteroarotinoids exhibiting anticancer activity and decreased toxicity” (J Med Chem, 1997).

In data set [1] the test system is Mus musculus. Nature of the data set: Enlarged spleen in Gross pathological observations with hypervitaminosis A at 0.8 mg/kg/day dose with gross observations/total number of animals in group; 0/16. The data set is classed as functional, organism-based.
For data set [2], the system named is Mus musculus. The experiment in a line: Enlarged lymph in gross pathological observations with hypervitaminosis A in mice at 0.2 mg/kg/day dose with gross observations/total number of animals in group; 16/16. The data set is classed as functional, organism-based.
Data set [3] relates to Mus musculus. Nature of the data set: Total dose of 10% weight loss in mice at 0.01 mg/kg/day. The data set is classed as functional.
In data set [4] the test system is Mus musculus. Nature of the data set: Average number of fractures per mouse at 0.4 mg/kg/day.
Data set [5] is described as follows: Mortality rate in mice at 0.05 mg/kg/day. The data set is classed as ADME, organism-based. The conditions noted are these: mouse, in vivo. The method, boiled down:
(§1)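 Male B6D2F1 mice given compound daily by gavage in corn oil at the stated dose levels, with corn oil vehicle controls. Deaths counted as animals found dead or sacrificed moribund, with day(s) of death recorded. Heteroarotinoid groups ran to day 65 and low-dose reference groups to day 25.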

In data set [6] the test system is Mus musculus. The experiment in a line: Enlarged spleen in Gross pathological observations with hypervitaminosis A in mice at 0.1 mg/kg/day dose with gross observations/total number of animals in group; 4/16. The class given is functional, organism-based.
For data set [7], the system named is Mus musculus. The experiment in a line: Average number of fractures per mouse at 0.01 mg/kg/day.
Data set [8] in a line: Mortality rate in mice at 0.4 mg/kg/day; range (8-19). The conditions noted are these: mouse, in vivo. The data set is classed as ADME, organism-based. The method, boiled down:
as §1

The subject of data set [9] is Mus musculus. Nature of the data set: Skin scaling at 0.4 mg/kg/day in mice with hypervitaminosis; 15/16. The data set is classed as functional, organism-based.
A short description of data set [10]: Mortality rate in mice at 0.2 mg/kg/day; range (8-19). The conditions noted are these: mouse, in vivo. The class given is ADME, organism-based. The method, boiled down: as §1
Data set [11] relates to Mus musculus. The experiment in a line: Effect of compound on right testicle to body weight ratios in mice at 0.05 mg/kg/day dose on day 25; dead on day 65. The data set is classed as functional, organism-based.
In data set [12] the test system is Mus musculus. The experiment in a line: Enlarged lymph in gross pathological observations with hypervitaminosis A in mice at 0.4 mg/kg/day dose with gross observations/total number of animals in group; 12/16. The data set is classed as functional, organism-based.
Data set [13] in a line: Mortality rate in mice at 0.8 mg/kg/day; range (7-8). The conditions noted are these: mouse, in vivo. The class given is ADME, organism-based. The method, boiled down: as §1
Data set [14] deals with Mus musculus. The experiment in a line: Fracture incidents in mouse at 0.2 mg/kg/day; 3/8.
Data set [15] relates to Mus musculus. Nature of the data set: Effects of retinoids on thymus to body weight ratios in mice at 0.05 mg/kg/day dose.
Data set [16] is described as follows: Mortality rate in mice at 0.01 mg/kg/day. The class given is ADME, organism-based. The conditions noted are these: mouse, in vivo. In short, it runs like this: as §1
Data set [17] has as its system Mus musculus. Nature of the data set: Enlarged lymph in gross pathological observations with hypervitaminosis A in mice at 0.8 mg/kg/day dose with gross observations/total number of animals in group; 8/16. The data set is classed as functional, organism-based.
Data set [18] has as its system Mus musculus. The experiment in a line: Effect of compound on adrenal to body weight ratios in mice at 0.05 mg/kg/day dose; measured on day 25.
Data set [19] relates to Mus musculus. The experiment in a line: Alopecia observed at 0.4 mg/kg/day dose in mice with hypervitaminosis; 8/16. The data set is classed as functional, organism-based.
Data set [20] has as its system Mus musculus. Nature of the data set: Effect of compound on right testicle to body weight ratios in mice at 0.01 mg/kg/day dose on day 25. The data set is classed as functional, organism-based.
Data set [21] deals with Mus musculus. Nature of the data set: Alopecia observed at 0.05 mg/kg/day dose in mice with hypervitaminosis; 8/8. The data set is classed as functional, organism-based.
For data set [22], the system named is Mus musculus. The experiment in a line: Effect of compound on adrenal to body weight ratios in mice at 0.1 mg/kg/day dose; all the animals died by day 65. The data set is classed as functional, organism-based.
Data set [23] relates to Mus musculus. Nature of the data set: Skin scaling at 0.01 mg/kg/day in mice with hypervitaminosis; 4/8. The data set is classed as functional, organism-based.
Data set [24] relates to Mus musculus. The experiment in a line: Avoiding pressure on limbs at 0.1 mg/kg/day dose in mice hypervitaminosis; 0/16. The data set is classed as functional, organism-based. The conditions noted are these: Limb.
For data set [25], the species on record is Mus musculus. The experiment in a line: Skin scaling in mice at high dose with Hypervitaminosis; 0/16. The class given is functional, organism-based.
The species entered for data set [26] is Mus musculus. Nature of the data set: Average number of fractures per mouse at lmid dose 1.
For data set [27], the species on record is Mus musculus. Nature of the data set: Alopecia in mice observed at low dose with Hypervitaminosis; 1/16. The class given is functional, organism-based.
The species named for data set [28] is Mus musculus. The experiment in a line: Effect of compound on Spleen to body weight ratios in mice at low dose. The class given is functional. In short, it runs like this: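 Male B6D2F1 mice dosed daily by gavage with compound in corn oil; vehicle 1 (corn oil) controls run to termination on day 65. Low, mid 1, mid 2 and high dose groups, with dosage increases partway through the study. Organ-to-body weight ratios (×1000) taken at necropsy on day 65, reported as mean ± SD for 4 to 8 animals and as % difference from vehicle.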

The species entered for data set [29] is Mus musculus. Nature of the data set: Effect of compound on serum Alkaline phosphatase levels in mice at mid dose 1 on day 29. The data set is classed as functional. In short, it runs like this:
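Male B6D2F1 mice dosed daily by oral gavage in corn oil at low, mid 1, mid 2 or high dose. Blood sampled on set days (8, 29, 36, 65) for clinical chemistry, serum alkaline phosphatase and triglycerides. Group mean ± SD reported as % relative to vehicle 1; significance p < 0.05 versus corn oil vehicle.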

For data set [30], the species on record is Mus musculus. The experiment in a line: Skin scaling in mice at mid dose 1 with Hypervitaminosis; 1/16. The class given is functional, organism-based.
The species named for data set [31] is Mus musculus. Nature of the data set: Mortality rate in mice in mid dose 2. The data set is classed as functional. In short, it runs like this:
as §1

The species named for data set [32] is Mus musculus. Nature of the data set: Alopecia in mice observed at mid dose 1 with Hypervitaminosis; 2/16. The data set is classed as functional, organism-based.
The species named for data set [33] is Mus musculus. Nature of the data set: Avoiding pressure on limbs in mice at mid dose 1 with Hypervitaminosis 0/16. The data set is classed as functional, organism-based. The conditions noted are these: Limb.
Data set [34] is filed under the species Mus musculus. Nature of the data set: Enlarged spleen in Gross pathological observations in mice with hypervitaminosis A at mid dose 1 with gross observations/total number of mice in group; 1/16. The data set is classed as functional, organism-based.
Data set [35] is filed under the species Mus musculus. Nature of the data set: Effect of compound on thymus to body weight ratios in mice at high dose on day 65; all the animals died by day 65. The class given is functional, organism-based. The method, boiled down:
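Male B6D2F1 mice were dosed daily by gavage in corn oil, with TTNPB given at 0.1–0.8 or 0.01/0.05 mg/kg/day. Thymus-to-body weight ratio (×1000) was taken at necropsy on day 65 against vehicle 1, or on day 25 for the 0.01/0.05 groups against vehicle 2. Mean ± SD of 4–8 animals, reported as % difference from vehicle.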

Data set [36] is filed under the species Mus musculus. Nature of the data set: Fracture incidence in mouse at mid dose 1; 5/8.
Data set [37] is filed under the species Mus musculus. The experiment in a line: Enlarged lymph in gross pathological observations in mice with hypervitaminosis A at mid dose 1 with gross observations/total number of mice in group; 6/16. The data set is classed as functional, organism-based.
The species named for data set [38] is Mus musculus. The experiment in a line: Enlarged spleen in Gross pathological observations in mice with hypervitaminosis A at low dose with gross observations/total number of mice in group; 3/16. The class given is functional, organism-based.
The species entered for data set [39] is Mus musculus. The experiment in a line: Enlarged lymph in gross pathological observations in mice with hypervitaminosis A at low dose with gross observations/total number of mice in group; 6/16. The class given is functional, organism-based.
For data set [40], the species on record is Mus musculus. Nature of the data set: Enlarged spleen in Gross pathological observations in mice with hypervitaminosis A at mid dose 2 with gross observations/total number of mice in group; 6/16.

The source made the active and inactive calls. The rule behind the calls is not given here. A value given as a limit tells only on which side of the number the result lay.

Take `C/C(=C\c1ccc(C(=O)O)cc1)c1ccc2c(c1)C(C)(C)CCC2(C)C`: the result in data set [1] and in data set [24] was inactive. Besides, the outcome in data set [2], in [9], in [12] and in [21] was Active. The Dose in data set [3] was greater than 0.25 mg/kg. The Activity in data set [4] is 0.4; in data set [6], “Weak activity”; in [7], 0.1; in [11] it was “Toxic”; in data set [14], “Weak activity”; in data set [15] it was “Toxic”. Moreover, the Activity result in data set [17] was “Weak activity”; in [18], “Toxic”; in [19] it was “Weak activity”; in data set [20] it was “Toxic”; in [22] it was “Toxic”; in data set [23], “Weak activity”. Moreover, the Mortality in data set [5] is on record as 3 day of death; in data set [8], 14 day of death; in data set [10] it was 6 day of death; in data set [13] it was 16 day of death; in data set [16], 0 day of death.
Consider `CC(/C=C/C=C(\C)c1ccc2c(c1)C(C)(C)CCS2)=C\C(=O)O`, for which the result in data set [25], in data set [27] and in [30] was inactive. In addition, the Activity is reported as 0 in [26], 2.1 in data set [28] and 135.8 in [29].
With `CC(/C=C/C=C(\C)c1ccc2c(c1)C(C)(C)CCO2)=C\C(=O)O`, in data set [31], the Mortality is given as 0 day of death. The outcome in data set [32], in [33] and in data set [34] was inactive.
As to `C/C(=C\c1ccc(C(=O)O)cc1)c1ccc2c(c1)C(C)(C)CCO2`, the Activity entry in data set [35] was “Toxic”; in data set [36], “Weak activity”; in [37] it was “Weak activity”; in [39], “Weak activity”; in data set [40], “Weak activity”. Moreover, the outcome in data set [38] was inactive.
